# Calb FLC – C. albicans growth modulation with fluconazole. C. albicans CaCi-2 (fluconazole-resistant clinical isolate) + fluconazole, Alamar Blue growth, 48 h. growth inhibition, % (no concentration beside the values). 300,000 tested, 0.57% active;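 active means growth inhibition above about 58% in most replicates, limit read from the data, passing the limit was not always enough; inconclusive means exactly half the replicates above a set limit; inactive means most replicates below a set limit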;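 further: all wells also contain fluconazole at 8 µg/ml as a sub-toxic cotreatment; 0% = median of DMSO wells and 100% = median of geldanamycin control wells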
# H9c2 TAG inh – triacylglycerol accumulation inhibition | H9c2 cells, Nile Red lipid (TAG) fluorescence; cells loaded with 200 µM oleic acid | inhibition, % at 12.5 µM | 230,000 tested, 0.66% active;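 active means pattern-corrected inhibition of lipid staining of at least 50% with the nuclear-stain viability signal not falling by more than 50%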;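 further: 0% = DMSO wells and 100% = triacsin C control wells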
# Efflux pump inh – blocks antifungal efflux pumps in multiplex yeast assay; S. cerevisiae Candida pump triplex, Nile Red efflux; inhibition, % at 10 µM; 330,000 tested, 0.44% active;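 active means plate passing quality check with inhibition over a set limit, or well fluorescence over plate mean plus 4 SD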;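 further: Nile Red retained in pooled yeast measured as flow cytometry median fluorescence; 0% = buffer negative control and 100% = Enniatin B positive control; higher means more Nile Red kept so more efflux inhibition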
# GalR3 antag – antagonists of human GalR3; O60755; HEK293 GalR3-CNG cAMP membrane potential fluorescence; galR3 body fused to GalR1 C-terminus; inhibition, % at 3 µM; 360,000 tested, 0.44% active; AID 651719;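 active means inhibition above the screen-wide average plus 3 SD, cut at about 13% in these data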;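 further: forskolin and galanin both at EC90 stimulate the cells; cAMP rise reported by CNG channel membrane potential dye signal; 0% = forskolin plus galanin with DMSO and 100% = forskolin alone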
# Target sequence (O60755 1-299 limits assumed): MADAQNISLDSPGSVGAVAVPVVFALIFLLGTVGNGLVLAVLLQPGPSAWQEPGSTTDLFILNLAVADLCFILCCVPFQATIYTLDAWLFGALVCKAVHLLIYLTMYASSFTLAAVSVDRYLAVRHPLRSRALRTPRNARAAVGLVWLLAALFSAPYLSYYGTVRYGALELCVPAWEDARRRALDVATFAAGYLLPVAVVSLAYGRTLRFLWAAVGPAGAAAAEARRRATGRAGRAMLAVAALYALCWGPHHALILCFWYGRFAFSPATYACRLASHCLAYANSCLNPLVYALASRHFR
# MC4R ag barr – activates human MC4R beta-arrestin recruitment; P32245; U2OS MC4R beta-arrestin complementation, luminescence; percent of melanotan II response, DMSO zero; activation, % at 8.9 µM; 360,000 tested, 0.98% active; AID 540308;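 active means activation above a per-plate cutoff, the mean activation of sample wells on that plate plus 3 SD, cut at about 8% in these data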
# Target sequence (P32245 whole entry, looked up): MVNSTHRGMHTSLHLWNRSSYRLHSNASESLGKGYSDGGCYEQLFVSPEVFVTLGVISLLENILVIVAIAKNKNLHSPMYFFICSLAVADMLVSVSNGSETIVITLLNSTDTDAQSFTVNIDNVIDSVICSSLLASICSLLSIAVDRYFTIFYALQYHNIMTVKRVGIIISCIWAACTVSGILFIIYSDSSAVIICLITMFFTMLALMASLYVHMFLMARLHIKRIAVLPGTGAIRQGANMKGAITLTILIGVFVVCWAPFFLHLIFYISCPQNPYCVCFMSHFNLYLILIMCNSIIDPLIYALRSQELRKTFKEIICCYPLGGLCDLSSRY
# MC4R antagonist – human MC4R antagonism in cAMP assay; P32245; MC4R-expressing cells, MTII-stimulated cAMP, LANCE TR-FRET; inhibition, % at 6.5 µM; 360,000 tested, 0.48% active; AID 540295;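 active means inhibition above its plate's cutoff, the mean of tested wells on that plate plus 3 SD, cut at about 29% in these data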;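 further: 0% = Melanotan II alone and 100% = Melanotan II plus saturating MCL0020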
#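 Material: U2OS-MC4R stable cell line | Reagent: Melanotan II challenge after compound preincubation | Doses: One concentration, 6.5 µM nominal | Incubation: 30-min compound preincubation, 1-h Melanotan II challenge, 1-h detection, room temperature | Signal: TR-FRET cAMP assay | Replicates: One well per compound, no replicates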
# * = called active by the depositor; u = inconclusive; x = not tested or not shown. Most compounds without a hit are left out; they make up all but 2.9% or so of the library.
SMILES,Calb FLC,H9c2 TAG inh,Efflux pump inh,GalR3 antag,MC4R ag barr,MC4R antagonist
Cc1cc(NC(=O)CCC(=O)N(Cc2ccco2)C(C(=O)NC2CCCC2)c2ccccc2F)no1 (configuration not stated),6.2,x,-0.3,-6.8,-0.3,9.3
COc1ccc(NC(=O)c2cc(CC(C)C)nc3ccccc23)cc1,26.5,-4.2,-0.1,-1.3,0.3,14.7
CC(=O)N1CCC2(CC1)NC(=O)N(c1ccccc1)N2,6.5,2.1,-0.1,-0.8,-1.4,7.5
CCOC(=O)c1sc(Nc2nc3c(OC)cccc3s2)nc1C,78.3*,49.3,0.1,-1.2,-0.4,7.7
O=C(Nc1ccccc1F)c1ccc2nc(N3C(=O)CCC3=O)sc2c1,-4.0,5.5,0.1,-5.9,0.0,32.8*
Cc1[nH]n(-c2ccccc2)c(=O)c1N=Nc1cccc(Cl)c1,-5.5,x,0.1,-3.7,0.7,14.8
COc1ccc(S(=O)(=O)N2CCN(C(=O)c3ccccc3Cc3ccccc3)CC2)cc1OC,x,-8.9,x,-4.8,2.7,4.0
CC(C)c1[nH]nc2c1C(c1ccccc1)N(Cc1ccccc1)C2=O (configuration not stated),x,x,x,-5.3,x,x
CCN(CC)Cc1ccc(NC(=O)c2sc3cc(Cl)ccc3c2Cl)cc1,102.6*,-6.1,-0.1,-5.7,-0.8,-2.4
c1ccc(CCNc2ncnc3ccccc23)cc1,93.7*,-30.2,0.1,93.4*,-1.2,7.0
CC(C)c1ccc(C2=C(O)c3ccccc3C(=O)C2=O)cc1,99.2*,x,-7.4,1.4,-0.3,0.5
COc1ccc(/C=C/C(=O)NCc2cn(C)nc2C)cc1COc1ccc(Br)cc1,17.8,x,0.1,-0.2,9.1*,8.1
COc1ccc(/C=C/C(=O)Nc2cc(C)nn2-c2nc3ccccc3[nH]2)cc1,1.7,x,0.0,1.3,0.4,7.2
COc1ccc(CCC(C)NCCc2ccc(Cl)cc2Cl)cc1 (configuration not stated),-9.9,x,0.4,-14.3,9.2*,-4.5
CCOC(=O)c1c(NC(=O)Cn2nc(C(=O)O)c3ccccc3c2=O)sc(CC)c1C,-5.0,-2.5,0.0,-4.8,8.0,10.6
CCCCCc1cc(=O)oc2c(C(CCN3CCCCC3)c3ccc4c(c3)OCO4)c(OC)cc(OC)c12 (configuration not stated),32.4,106.5*,0.0,-4.3,2.5,14.2
CC1(C(=O)O)CCCN1C(=O)c1cccc(C(F)(F)F)c1 (configuration not stated),x,-16.8,x,3.5,-1.5,1.4
COc1ccc(Br)cc1/C=N/NC(=O)c1cc(Br)ccc1O,-0.9,x,0.1,x,x,x
COc1ccccc1OCCNC(=O)CN1C(=O)NC2(CCCC2)C1=O,x,-65.4,x,-1.7,-2.5,6.4
CCCOc1ccc(C(=O)NNC(=S)NC(=O)CC)cc1,84.9*,x,0.0,-3.0,-4.6,0.5
C/C(=N\NC(=O)c1cc(C2CC2)nc2ccccc12)c1ccc(O)cc1O,101.5*,x,-0.1,-13.8,-0.6,3.2
C=CCn1c(SCC(=O)Nc2ccc(-c3nc4ccc(C)cc4s3)cc2)nnc1-c1ccccc1,10.1,x,0.0,-8.6,38.4*,-11.9
Cc1ccnc(Sc2ccc([N+](=O)[O-])cc2[N+](=O)[O-])n1,97.6*,x,0.0,-1.8,-2.5,-4.1
Fc1ccccc1CNc1ncnc2sccc12,-0.3,x,0.0,-10.2,0.5,-12.4
CCCC(=O)NC(c1cccs1)c1cc([N+](=O)[O-])c2cccnc2c1O (configuration not stated),39.7,x,-0.3,-5.7,-3.6,3.1
SMILES,Calb FLC,H9c2 TAG inh,Efflux pump inh,GalR3 antag,MC4R ag barr,MC4R antagonist
Cc1ccsc1C(=O)OCC(=O)NCc1cccs1,x,-12.5,x,-7.0,-0.9,11.3
Cc1cc(C(=O)CSc2nnnn2C)c(C)n1CCc1ccc(Cl)cc1,x,22.8,0.1,-2.4,0.8,5.9
Cc1ccc(C(=O)Nc2sc3c(c2C#N)CCCCC3)cc1C,5.8,10.1,-0.1,-2.6,0.5,5.8
CC1=NN(c2nc3ccccc3[nH]2)C(=O)C1Cc1ccccc1 (configuration not stated),-2.5,53.5*,-0.1,x,2.1,19.8
Oc1cccc2cc(Nc3ccccc3)cnc12,x,68.9*,x,-4.4,1.5,0.5
COc1ccc(Nc2nc(OC)nc(N3CCOCC3)n2)cc1,6.8,5.5,0.0,-8.6,-1.4,10.1
COc1cccc(N=c2oc3ccc(OC)cc3cc2-c2nc3ccccc3[nH]2)c1,0.0,13.6,0.1,-5.7,8.5*,-14.5
O=C(Nc1ccc2c(c1)OCCO2)C(C1CC1)n1c(=O)c(-c2cc3ccccc3[nH]2)nc2ccccc21 (configuration not stated),x,x,x,-1.0,x,x
Cc1cccc2c(=O)n(C(=O)c3ccccc3)c(N)nc12,x,-10.8,x,-6.6,-1.3,-7.2
O=S(=O)(c1ccccc1)N1CCCc2nc(-c3ccc(Br)cc3)ccc21,x,x,x,-6.5,x,x
Cc1ccc(N2C(=O)c3cccc4c(N)ccc(c34)C2=O)c2cccnc12,0.9,-252.8,0.0,19.2*,-1.8,-23.0
CC(C)(COC(=O)c1ccccc1)N1CC2CCC(C1)O2,x,-4.1,x,3.6,-0.5,5.8
C[C@@H]1CCCCO[C@@H](CN(C)C(=O)NC2CCCCC2)[C@@H](C)CN([C@H](C)CO)C(=O)c2cc(N(C)C)ccc2O1,x,x,x,-3.4,x,x
NC(=O)C12NC(Cc3ccccc31)c1ccccc12 (configuration not stated),x,x,x,-0.6,x,x
O=C(O)c1cnc(-c2ccccc2)nc1Sc1ccccc1Cl,96.0*,-0.7,-0.2,1.5,-2.7,5.8
CCOC(=O)CC(/C(C)=N\O)c1ccccc1 (configuration not stated),99.1*,x,0.0,4.3,-1.6,8.2
C#CCOCCOCCOCCNc1nc(N2CCN(C(=O)CCCCCCCCCCNC(=O)[C@H](CO)n3cc(CCCSC)nn3)CC2)nc(N2CCN(C(=O)CCCCCCCCCCNC(=O)[C@H](CCCN=C(N)N)n3cc(C[C@@H](C)CC)nn3)CC2)n1,x,-51.8,0.3,x,0.4,53.0*
O=C(CCS(=O)(=O)c1ccccc1)Nc1nnc(C(F)(F)F)s1,97.0*,x,0.1,-10.0,-3.2,2.2
O=C(COC(=O)C1CC1)Nc1ccc(Cl)cc1Cl,x,8.2,-0.1,-5.8,1.1,18.0
N#CC1(Nc2ccc3ccccc3c2)CCCC1,x,10.5,x,-5.3,-1.8,-2.0
COc1ccc(/C=C/C(=O)NCC(=O)N/N=C/c2cc(Br)ccc2OC)cc1,59.0,x,0.0,-1.7,1.0,15.6
CCn1c(-c2ccccc2)c[nH]c1=S,-1.6,2.4,-0.1,-1.1,-0.3,0.5
Cc1ccc(-n2nc3ccc(NC(=O)c4cccc([N+](=O)[O-])c4C)cc3n2)cc1,0.2,30.7,-0.1,-6.4,8.9*,26.2
